Compounds with a hit are over-represented: about 1.7% of the library has one in this group of screens.
CSN inh = inhibitors of CSN-mediated cullin deneddylation, primary screen, biochemical, fluorescence polarization, uHTS. COP9 signalosome complex subunit 5 (Homo sapiens), Q92905. AID 651999, 2013. 0.38% of 360,000 active. inhibition, % at 12.5 µM. Purified CSN, SCF-Nedd8-OG deneddylation;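 active = pattern-corrected inhibition above about 35%, with an unprinted fluorescence ratio check between 0.5 and 1.5, limit read from the data, passing the limit was not always enough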
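Assay system: purified human Csn5 enzyme expressed in HEK293T cells; Input: 0.24 nM Csn5 enzyme, final concentration; Reagent: 10 nM SCFSkp2-Nedd8OG; Compound dosing: 12.5 µM single point; Times: reaction 90 min, room temperature; Technique: fluorescence polarization readout.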
HNF4A DNA FP = change in binding of human HNF4A to DNA, primary screen, biochemical, fluorescence polarization, FITC-DNA. Hepatocyte nuclear factor 4-alpha (Homo sapiens), P41235. 1 h. activity change, % at 10 µM. 0.3% of 360,000 active. AID 1224865, 2016; in the data active = activity change above about 30%, passing the limit was not always enough
IDE cell inh = human IDE inhibitors in live cells, primary screen, fluorescence polarization, HEK cells, FAbetaB substrate | Insulin-degrading enzyme (Homo sapiens), P14735 | FAbetaB cleavage | inhibition, % at 5.59 µM | 0.41% of 320,000 active;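 active = percent inhibition above the average of all tested compounds plus 3 SD, set per screening campaign, cut at about 16% in these data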;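 note: IDE supplied by intact live HEK cells; FP after avidin binding of uncleaved biotin substrate so inhibition keeps polarization high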
Target sequence (P14735 whole entry, looked up): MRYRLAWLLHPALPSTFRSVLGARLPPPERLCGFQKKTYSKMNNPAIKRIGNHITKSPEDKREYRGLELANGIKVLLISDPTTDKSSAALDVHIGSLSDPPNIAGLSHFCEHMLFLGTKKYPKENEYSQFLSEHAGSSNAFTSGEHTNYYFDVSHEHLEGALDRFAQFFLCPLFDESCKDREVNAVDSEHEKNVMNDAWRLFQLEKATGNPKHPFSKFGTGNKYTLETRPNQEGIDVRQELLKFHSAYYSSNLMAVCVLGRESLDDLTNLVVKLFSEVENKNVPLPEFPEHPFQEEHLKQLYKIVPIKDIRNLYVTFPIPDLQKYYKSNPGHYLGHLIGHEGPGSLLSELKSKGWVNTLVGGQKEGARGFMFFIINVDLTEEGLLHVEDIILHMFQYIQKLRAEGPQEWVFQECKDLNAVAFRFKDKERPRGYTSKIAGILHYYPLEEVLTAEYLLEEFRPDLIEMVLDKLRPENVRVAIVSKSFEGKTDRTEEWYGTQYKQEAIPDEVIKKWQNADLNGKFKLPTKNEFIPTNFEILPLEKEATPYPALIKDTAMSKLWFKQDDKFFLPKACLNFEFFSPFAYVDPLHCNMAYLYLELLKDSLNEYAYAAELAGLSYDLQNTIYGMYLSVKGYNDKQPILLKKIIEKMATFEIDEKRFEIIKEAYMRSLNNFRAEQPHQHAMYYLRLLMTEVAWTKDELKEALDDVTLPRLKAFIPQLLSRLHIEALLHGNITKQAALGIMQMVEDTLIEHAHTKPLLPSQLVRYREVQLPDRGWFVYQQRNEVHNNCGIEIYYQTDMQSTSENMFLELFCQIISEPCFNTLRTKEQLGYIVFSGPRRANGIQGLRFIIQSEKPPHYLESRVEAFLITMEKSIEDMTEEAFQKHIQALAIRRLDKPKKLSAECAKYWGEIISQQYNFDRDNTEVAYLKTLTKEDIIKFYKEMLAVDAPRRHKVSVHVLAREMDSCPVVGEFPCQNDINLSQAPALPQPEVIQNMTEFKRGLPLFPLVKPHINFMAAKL
TPT1 inhibitor = Candida albicans TPT1 enzyme inhibitors, primary screen, biochemical, fluorescence polarization; recombinant caTPT1, FP RNA substrate dephosphorylation; inhibition, % at 5 µM; 0.81% of 300,000 active; AID 1962, 2009;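 active = inhibition above the mean of all tested compounds plus 3 SD, set per screening campaign, cut at about 24% in these data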
Rpn11 block = Rpn11 (PSMD14) deubiquitinase inhibitors, primary screen, biochemical, fluorescence polarization, uHTS. 26S proteasome non-ATPase regulatory subunit 14 (Homo sapiens), O00487. inhibition, % at 20 µM. AID 588493, 2011. 0.59% of 360,000 active. human 26S proteasome, Ub4-pepOG fluorescence polarization; 20S core pre-blocked with epoxomicin;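 active = inhibition at 20 µM, scaled to each plate's controls, above about 33%, limit read from the data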
IDE cell activ = human IDE activators in live cells, primary screen, fluorescence polarization, HEK cells, FAbeta-B substrate; FAbeta-B cleavage; 0% vehicle, 100% cell-free pure enzyme wells; 0.073% of 340,000 active; activation, % at 5.96 µM;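 active = activation above the mean of all tested compounds plus 3 SD, set per screening campaign, cut at about 17% in these data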
IDE inh confirm = human IDE inhibitors in live cells, confirmation, fluorescence polarization, HEK cells, FAbetaB substrate | 51% of 1,200 active | shares compounds with IDE cell inh | FAbetaB cleavage | inhibition, % at 5.59 µM;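 active = mean inhibition across triplicate wells above the cutoff set by the earlier primary insulin-degrading enzyme screen, cut at about 16% in these data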
HEK293 tox = cytotoxicity in HEK cells, cytotoxicity control for IDE inhibitor project, cell-based, luminescence. shares compounds with IDE cell inh. HEK293 cytotoxicity, ATP luminescence. inhibition, % at 5.59 µM. 28% of 1,200 active. AID 449730, 2010; in the data active = inhibition above about 22%
Rpn11 inh conf = Rpn11 (PSMD14) deubiquitinase inhibitors, confirmation, biochemical, fluorescence polarization, single concentration. purified human 26S proteasome, Ub4-pepOG fluorescence polarization; proteasome pretreated with epoxomicin. 29% of 1,900 active. AID 602318, 2012. shares compounds with Rpn11 block. inhibition, % at 20 µM
MMP-2 counter-1 = MMP-2 enzyme inhibition, confirmation, counter-screen for RPN11 inhibitor project, biochemical, fluorescence, single concentration; shares compounds with Rpn11 block; recombinant MMP-2, FRET peptide cleavage fluorescence; inhibition, % at 20 µM; 4% of 1,900 active; AID 602330, 2012;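 note: human MMP-2 activated beforehand with APMA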
Thrombin FP = bovine thrombin protease inhibition, confirmation, counter-screen for Rpn11 inhibitor project, biochemical, fluorescence polarization, single concentration | inhibition, % at 20 µM | AID 602333, 2012 | shares compounds with Rpn11 block | bovine thrombin cleavage of Ub4-pepOG | 13% of 1,900 active;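 active = mean inhibition at least 40% at 20 µM, or signal 3 deviations below plate average, so some actives read negative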
CSN5 deneddyl = Csn5 deneddylation inhibitors, confirmation, biochemical, fluorescence polarization, single concentration, SCF-Nedd8OG substrate; shares compounds with CSN inh; AID 720654, 2013; 62% of 540 active; inhibition, % at 16.6 µM; Csn5 deneddylation of SCF-Nedd8OG, 90 min; in the data active = inhibition above about 50%
MMP-2 counter-2 = MMP-2 protease inhibition counter-screen, confirmation, counter-screen for CSN deneddylation inhibitor project, biochemical, fluorescence, single concentration; inhibition, % at 16.6 µM; AID 720655, 2013; recombinant MMP-2, FRET substrate fluorescence, 60 min; 33% of 540 active; shares compounds with CSN inh;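 active = corrected plate-normalized z-score of 5 or more, or -5 or less, or inhibition of 15% or more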
Thrombin cntr = thrombin (bovine) inhibition, counter-screen for CSN hits. shares compounds with CSN inh. bovine thrombin cleavage of Ub4-pepOG, fluorescence polarization. inhibition, % at 16.6 µM. 49% of 540 active. AID 720656;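 active = inhibition at or above a set limit, with a fluorescence interference ratio between 0.5 and a set maximum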
Large screens that a line does not name were inactive (follow-up assays come after a bar, where shown). Cut-off read from the data, not from the text of the source, unless noted: active = inhibition above about 40%; inactive = the rest.

Cc1ccc2nc(-c3ccc(NC(=O)c4ccco4)cc3)[nH]c2c1	CSN inh 43.5, IDE cell inh 16.8, Rpn11 block 67.1 | IDE inh confirm inactive | HEK293 tox inactive | Rpn11 inh conf inactive | MMP-2 counter-1 inactive | Thrombin FP inactive
COc1ccc(NC(=O)N(C)C[C@@H]2Oc3cc(C#CCN(C)C)ccc3S(=O)(=O)N([C@H](C)CO)C[C@H]2C)cc1	none (no result: IDE cell inh, TPT1 inhibitor, IDE cell activ)
CCOC(=O)C1CCCN(C2=NC(=O)/C(=C/c3ccc(O)c(OCC)c3)S2)C1 (stereo not given)	IDE cell inh 23.4, Rpn11 block 77.0 | IDE inh confirm 71.5 | HEK293 tox inactive | Rpn11 inh conf inactive | MMP-2 counter-1 inactive | Thrombin FP inactive
Cc1ccc2c(C)nc(/N=C(\N)NC(=O)N3c4ccccc4Sc4ccccc43)nc2c1	none
C[C@@H]1CN([C@H](C)CO)C(=O)c2cc(Br)cnc2O[C@@H]1CN(C)C(=O)Cc1ccccc1	none (no result: IDE cell inh, TPT1 inhibitor, IDE cell activ)
CCOC1=C/C(=C/c2c(N)n3nc(CC(=O)N4CCCCC4)sc3nc2=O)C=CC1=O	IDE cell inh 20.6, Rpn11 block 78.9 | IDE inh confirm 25.9 | HEK293 tox inactive | Rpn11 inh conf 43.9 | MMP-2 counter-1 inactive | Thrombin FP inactive
N#C/C(=C/c1ccc(O)c(O)c1)c1nc2ccccc2[nH]1	CSN inh 123.6, IDE cell inh 47.2 (not shown: Rpn11 block) | IDE inh confirm 93.0 | HEK293 tox inactive | CSN5 deneddyl active | MMP-2 counter-2 inactive | Thrombin cntr 55.1
COc1cc(/C=C2\SC(=S)N(Nc3ccccc3)C2=O)ccc1O	CSN inh 45.6, HNF4A DNA FP 36.6, IDE cell inh 128.5, Rpn11 block 111.9 | IDE inh confirm 142.4 | HEK293 tox inactive | Rpn11 inh conf 72.1 | MMP-2 counter-1 inactive | Thrombin FP 101.2 | CSN5 deneddyl 85.3 | MMP-2 counter-2 inactive | Thrombin cntr 56.1
Cc1ccc(C2CC(c3cccs3)=NN2C(=O)CSC2=NCCS2)cc1 (stereo not given)	none

Source: PubChem (several laboratories)
